The results in this text go back to ChEMBL document CHEMBL3826888, “New naphthalene derivatives and isoquinoline alkaloids from Ancistrocladus cochinchinensis with their anti-proliferative activity on human cancer cells” (Bioorg Med Chem Lett, 2016).

In brackets after ≈: the same amount, converted by molar mass.

The subject of test [1] is SK-MEL-2. The experiment in a line: Antiproliferative activity against human SK-MEL-2 cells assessed as cell death at 20 ug/ml after 3 days by sulforhodamine B assay relative to control. It is filed as functional. The method, boiled down: (§1)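 Human cancer cell lines HL-60 (promyelocytic leukemia), LU-1 (lung carcinoma) and SK-MEL-2 (melanoma) were screened by sulforhodamine B assay, with each sample at a single concentration of 20 µg/mL. The read-out was percentage cell death; samples giving over 50% death went on to dose-response testing. Ellipticine was the positive control throughout.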
In general terms: In SRB staining, fixed cells bind dye roughly in proportion to their protein.

Test [2] is described as follows: Antiproliferative activity against human HL60 cells assessed as cell death at 20 ug/ml after 3 days by sulforhodamine B assay relative to control. It is filed as functional, HL-60. A digest of the protocol:
as §1

In test [3] the test system is Lu1. The experiment in a line: Antiproliferative activity against human Lu1 cells assessed as cell death at 20 ug/ml after 3 days by sulforhodamine B assay relative to control. It is filed as functional. A digest of the protocol:
as §1

Test [4] deals with Plasmodium falciparum. The experiment in a line: Antiparasitic activity against Plasmodium falciparum K1. It is filed as functional, organism-based.
The subject of test [5] is Trypanosoma brucei brucei. The test is described as follows: Antitrypanosomal activity against Trypanosoma brucei brucei TC221. It is filed as functional, organism-based.
Test [6] concerns Plasmodium falciparum. The test is described as follows: Antiparasitic activity against Plasmodium falciparum NF54 after 48 hrs by [3H]-hypoxanthine incorporation assay. It is filed as functional, organism-based.
The test system of test [7] is Lu1. The experiment in a line: Antiproliferative activity against human Lu1 cells after 3 days by sulforhodamine B assay relative to control. It is filed as functional, cell-based. As to conditions: Lu1, 72 h. The method, boiled down: (§2)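 SRB cell-proliferation assay on human cancer cell lines. Each sample was first screened at a single concentration of 20 µg/mL. Samples causing over 50% cell death then went to a dose-dependent study to derive IC50 in µg/mL. Ellipticine served as positive control throughout.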

For test [8], the system named is SK-MEL-2. The test is described as follows: Antiproliferative activity against human SK-MEL-2 cells after 3 days by sulforhodamine B assay relative to control. Format: functional, cell-based. As to conditions: SK-MEL-2, 72 h. A digest of the protocol: as §2
Test [9] is described as follows: Antiproliferative activity against human HL60 cells after 3 days by sulforhodamine B assay relative to control. As to conditions: HL-60, 72 h. Format: functional, cell-based. The method, boiled down:
as §2

For the compound `COc1cc(O[C@@H]2O[C@H](CO)[C@@H](O)[C@H](O)[C@H]2O)cc2cc(CO)nc(C)c12`, the Activity in test [1], in [2] and in test [3] was under 50% in each case.
For `COc1cc(O)c2c(c1-c1c(C)cc(OC)c3c(OC)cccc13)C[C@H](C)N[C@H]2C` (stereo in doubt; form 1), the IC50 (in general, the concentration at which inhibition is half-maximal) in [4] stood at 70 nM.
As for `COc1cc(C)cc2ccc(-c3ccc4c(c3O)[C@@H](C)N[C@H](C)C4)c(O)c12`, the EC50 – broadly, the concentration at which the effect is half-maximal – in [5] came to 2.6 nmol/mL.
In the case of `COc1cc([C@H]2OC[C@H]3[C@@H]2CO[C@H]3c2cc(OC)c(O[C@@H]3O[C@H](CO)[C@@H](O)[C@H](O)[C@H]3O)c(OC)c2)cc(OC)c1O`, the Activity in test [1], in test [2] and in test [3] was under 50% throughout.
With `COc1cc(O)cc2cc(CO)nc(C)c12`, the Activity in test [1], in test [2] and in test [3] was under 50% in each case.
In test [4] (Plasmodium falciparum, K1), `COc1cc(O)c(-c2c(C)cc(O)c3c(OC)cccc23)c2c1[C@@H](C)N(C)[C@@H](C)C2` gave a concentration for half-maximal inhibition (IC50) of 80 nM.
For `Cc1cc(O)c2c(c1)[C@H](O[C@@H]1O[C@H](CO[C@@H]3O[C@H](CO)[C@@H](O)[C@H](O)[C@H]3O)[C@@H](O)[C@H](O)[C@H]1O)CCC2=O`, the Activity in [1], in [2] and in [3] was under 50% each time.
Turning to `COc1cc(O)ccc1O[C@@H]1O[C@H](COC(=O)c2cc(OC)c(O)c(OC)c2)[C@@H](O)[C@H](O)[C@H]1O`, the Activity in test [1], in [2] and in test [3] was under 50% each time.
For `Cc1cc(O[C@@H]2O[C@H](CO[C@@H]3OC[C@](O)(CO)[C@H]3O)[C@@H](O)[C@H](O)[C@H]2O)c2c(O)cccc2c1`, the Activity in [1], in test [2] and in [3] was under 50% throughout.
The compound `COc1cccc2c(-c3ccc4c(c3O)[C@@H](C)N[C@H](C)C4)c(C)cc(OC)c12` [DIONCOPHYLLINE A] registered an EC50 in test [5] of 3.4 nmol/mL.
Still for that read-out and setting: the value for `COc1cc(C)c(-c2ccc(O)c3c2C[C@@H](C)N[C@@H]3C)c2cccc(O)c12` [DIONCOPHYLLINE C] was 4.2 nmol/mL.
With `COc1cc(O)c2c(c1-c1c(C)cc(OC)c3c(OC)cccc13)C[C@H](C)N[C@H]2C` (stereo in doubt; form 2), the IC50 in test [4] turned out to be 30 nM.
In test [6], `COc1cccc2c(-c3ccc4c(c3O)[C@@H](C)N[C@H](C)C4)c(C)c(-c3c(C)c(-c4ccc5c(c4O)[C@@H](C)N[C@H](C)C5)c4cccc(OC)c4c3O)c(O)c12` came in with an IC50 of 1.4 nM.
For `COc1cc(O)c(-c2c(C)cc(OC)c3c(OC)cccc23)c2c1[C@@H](C)N[C@@H](C)C2`, the values for the IC50 in [7], in test [8] and in test [9] were 6.5 µg/mL (≈ 16 µM), 6.8 µg/mL (≈ 16.7 µM) and 5 µg/mL (≈ 12.3 µM), respectively. The Activity in test [1], in test [2] and in [3] was over 50% in each case.
